According to ChEMBL document CHEMBL1128510, “Potent inhibitors of acyl-CoA:cholesterol acyltransferase. Structure-activity relationships of novel N-(4-oxochroman-8-yl)amides” (J Med Chem, 1995):

Assays:
[1] = Inhibition of rabbit small-intestinal Acyl coenzyme A:cholesterol acyltransferase 1; parameters: species or system Oryctolagus cuniculus
In short: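 Source: intestinal mucosa microsomes from cholesterol-fed Japanese white rabbits. Mucosa homogenized in 40 mM phosphate pH 7.4 with 30 mM EDTA, 50 mM KCl and 0.1 M sucrose; spun 10000g for 30 min, then 105000g for 1 h, at 4 °C.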

[2] = test system: Rattus norvegicus; experiment: Serum total cholesterol-lowering activity in the cholesterol-fed rats expressed as the ratio of the observed reduction to the difference between the control and normal levels 100 (10 mg/kg po); assay type: functional
In short: (§1)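 Male Wistar rats (8–9 weeks, 200 g, n = 6/group) on normal chow for 7 days, then a 2% cholesterol/1% cholic acid/12% coconut oil diet for 3 days. Compound in 0.5% methyl cellulose given orally once daily for 3 days at the listed dose; controls got vehicle. After a 16 h fast, aortic blood taken; serum cholesterol measured enzymatically. % change = (A−B)/(B−C)×100, with B = control and C = normal-diet rats.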

[3] = Ability to inhibit rabbit liver Acyl coenzyme A:cholesterol acyltransferase 1; parameters: species or system Oryctolagus cuniculus
In short: (§2)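 Liver microsomes from Japanese white rabbits, prepared in 0.154 M phosphate buffer pH 7.4 with 40 mM NaF. Assay mix: 36 μM BSA, 2 mM DTT, 0.5 mg/mL microsomes, sonicated liposomes (PC:PS:cholesterol 3:1:8, 8 mg/mL cholesterol). Compound added as 1% (v/v) DMSO solution, preincubated 3 min at 37 °C. Reaction started with 43 μM [14C]oleoyl-CoA, 10 min at 37 °C. Cholesteryl oleate radioactivity measured; IC50 determined.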

[4] = test system: Rattus norvegicus; experiment: Serum total cholesterol-lowering activity in the cholesterol-fed rat expressed as the ratio of the observed reduction to the difference between the control and normal levels 100 (0.1 mg/kg po); assay type: functional; in short: as §1
[5] = test system: Rattus norvegicus; experiment: Serum total cholesterol-lowering activity in the cholesterol-fed rat expressed as the ratio of the observed reduction to the difference between the control and normal levels 100 (0.3 mg/kg, po); assay type: functional; in short: as §1
[6] = species: Rattus norvegicus; experiment: IC50 is the concentration that inhibits 50% of the enzyme activity was evaluated by measuring the ability to inhibit acetyl-LDL-induced cholesteryl ester accumulation in rat peritoneal macrophages.; assay type: functional
In short: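 Peritoneal macrophages from nonstimulated male Wistar rats (250–300 g), 3 × 10^6 per dish in 10% FBS-DMEM, adhered 2 h at 37 °C in 5% CO2. Washed in 3% BSA-DMEM, then incubated 16 h with 25 µg/mL acetylated human LDL, [14C]oleate-BSA and compound. Lipids extracted in hexane–2-propanol with [3H]cholesteryl oleate recovery standard. Cholesteryl oleate isolated by TLC and counted; IC50 determined for ester accumulation.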

[7] = test system: Rattus norvegicus; experiment: Serum total cholesterol-lowering activity in the cholesterol-fed rats expressed as the ratio of the observed reduction to the difference between the control and normal levels 100 (3 mg/kg po); assay type: functional; in short: as §1
[8] = Ability to inhibit rabbit liver Acyl coenzyme A:cholesterol acyltransferase 1.; parameters: species or system Oryctolagus cuniculus; in short: as §2
[9] = test system: Rattus norvegicus; experiment: Serum total cholesterol-lowering activity in the cholesterol-fed rats expressed as the ratio of the observed reduction to the difference between the control and normal levels 100. (0.3 mg/kg, po); assay type: functional; in short: as §1
[10] = test system: Rattus norvegicus; experiment: Serum total cholesterol-lowering activity in the cholesterol-fed rats expressed as the ratio of the observed reduction to the difference between the control and normal levels 100 (0.1 mg/kg po); assay type: functional; conditions: in the assay text read “1 mg/kg po” for “0.1 mg/kg po”; in short: as §1
[11] = test system: Rattus norvegicus; experiment: Serum total cholesterol-lowering activity in the cholesterol-fed rats expressed as the ratio of the observed reduction to the difference between the control and normal levels 100 (0.3 mg/kg po); assay type: functional; in short: as §1
[12] = test system: Rattus norvegicus; experiment: Serum total cholesterol-lowering activity in the cholesterol-fed rat expressed as the ratio of the observed reduction to the difference between the control and normal levels 100 (3 mg/kg po); assay type: functional; in short: as §1

SMILES | IC50 [1] | further results
Cc1cc(C)c2c(c1NC(=O)C(C)(C)CCCCCOc1ccc(Cl)cc1)OCCC2=O | 400 nM | –
Cc1ccc2c(c1NC(=O)C(C)(C)CCCCCOc1ccc(Cl)cc1)OCCC2=O | 470 nM | Change [2]: -53%
CCCCCCCCCCC(C)(C)C(=O)Nc1c(Cl)ccc2c1OCCC2=O | 150 nM | –
Cc1ccc2c(c1NC(=O)c1ccccc1)OCCC2=O | > 1000 nM | –
CCCCCCCCCCC1(C(=O)Nc2c(C)ccc3c2OCCC3=O)CCCC1 | 170 nM | –
Cc1ccc2c(=O)ccoc2c1NC(=O)C(C)(C)CCCCCOc1ccc(Cl)cc1 | > 500 nM | –
CCCCCCCCCCC(C)(C)C(=O)Nc1c(OC)ccc2c1OCCC2 | 180 nM | –
CCCCCCCCCCOc1cc(C)c(C(=O)Nc2c(OC)ccc3c2OCCC3=O)c(C)c1 | > 200 nM | –
CCCCCCCCCCC(C)(C)C(=O)Nc1c(OC)ccc2c(=O)cc(CC)oc12 | 780 nM | –
CCCCCCCCCCC(C)(C)C(=O)Nc1c(C)ccc2c1OCCC2=O | 210 nM | –
COc1ccc(C(=O)Nc2c(C)ccc3c2OCCC3=O)cc1 | > 1000 nM | –
Cc1ccc2c(c1NC(=O)C(C)(C)Cc1ccccc1)OCCC2=O | > 1000 nM | –
COc1ccc2c(c1NC(=O)C(C)(C)CCCCCCOc1ccc(Cl)cc1)C(=O)CCO2 | 180 nM | –
CCCCCCCCCCOc1ccc2c(c1NC(=O)C(C)(C)CCCCCCCCCC)OCCC2=O | 850 nM | –
CCCCCCCCCCC(C)(C)C(=O)Nc1c2c(cc(N(C)C)c1OC)C(=O)CCO2 | > 200 nM | –
CCCCCCCCCCOc1ccc(C(=O)Nc2c(OCCCCCCCCCC)ccc3c2OCCC3=O)cc1 | > 100 nM | –
CCCCCCCCCCC1(C(=O)Nc2c(C)ccc3c2NCCC3=O)CCCC1 | 430 nM | –
Cc1ccc2c(c1NC(=O)C(C)(C)CCCCOc1ccc(Cl)cc1)OCCC2=O | 510 nM | –
CCCCCCCCCCOc1ccc2c(c1NC(C)=O)OCCC2=O | 300 nM | –
CCCCCCCCCCOc1ccc2c(c1NC(=O)c1ccc(OCCCCCCOc3ccc(Cl)cc3)cc1)OCCC2=O | 540 nM | –
CCCCCCCCCCC(C)(C)C(=O)Nc1c(OC)cc(OC)cc1OC [CL-976] | 140 nM | IC50 [3]: 149 nM; Change [12]: -50%; IC50 [6]: 3800 nM

Continued by falling IC50 [1], values first:

IC50 [1] | SMILES | further results
140 nM | CCCCCCCCCCOc1ccc2c(c1NC(=O)C(C)(C)CCCCCCOc1ccc(Cl)cc1)OCCC2=O | –
130 nM | CCCCCCCCCCOc1ccc2c(=O)ccoc2c1NC(=O)C(C)(C)C | –
77 nM | CCCCCCCCCCC(C)(C)C(=O)Nc1c(OC)ccc2c(=O)ccoc12 | –
64 nM | COc1ccc2c(c1NC(=O)C(C)(C)CCCCCCOc1ccc(Cl)cc1)OCCC2=O | Change [11]: -53%; Change [9]: -53%
49 nM | CCCCCCCCCCC(C)(C)C(=O)Nc1c(OC)c(NC)cc2c1OCCC2=O | –
44 nM | COc1ccc2c(c1NC(=O)C(C)(C)CCCCCCc1ccccc1)OCCC2=O | –
43 nM | COc1ccc(OCCCCOc2ccc3c(c2NC(=O)C(C)(C)C)OCCC3=O)cc1 | –
40 nM | COc1ccc2c(c1NC(=O)c1ccc(OCCCCCCOCC(C)C)cc1)OCCC2=O | –
34 nM | CCCCCCCCCCC(C)(C)C(=O)Nc1c2c(cc([N+](=O)[O-])c1OC)C(=O)CCO2 | –
31 nM | CCCCCCCCC(C)(C)C(=O)Nc1c(OC)ccc2c1OCCC2=O | –
30 nM | CCCOCCCCCCC(C)(C)C(=O)Nc1c(OC)ccc2c1OCCC2=O | –
27 nM | CCCc1ccc(CCCC(C)(C)C(=O)Nc2c(OC)ccc3c2OCCC3=O)cc1 | Change [10]: -54%
26 nM | COc1ccc2c(c1NC(=O)C(C)(C)CCCCCCOCC(C)C)OCCC2=O | –
26 nM | COc1ccc2c(c1NC(=O)c1ccc(OCCCCCCOc3ccc(Cl)cc3)cc1)OCCC2=O | IC50 [8]: 59 nM; Change [7]: -79%; Change [9]: -56%; IC50 [6]: 220 nM
24 nM | CC(C)(C)C(=O)Nc1c(OCCCCCCc2ccccc2)ccc2c1OCCC2=O | –
17 nM | COc1ccc2c(c1NC(=O)C(C)(C)CCCc1ccc(CC(C)C)cc1)OCCC2=O | –
16 nM | CCCCCCOc1ccc(CCCC(C)(C)C(=O)Nc2c(OC)ccc3c2OCCC3=O)cc1 | Change [7]: -65%
14 nM | CCCCCCCCCCC(C)(C)C(=O)Nc1c(OCCC)ccc2c1OCCC2=O | –
14 nM | CCCCCCCCCCOc1ccc2c(c1NC(=O)C(C)(C)C)OCCC2=O | IC50 [3]: 22 nM; Change [5]: -45%; IC50 [6]: 130 nM
13 nM | CCCCCCCCCCC(C)(C)C(=O)Nc1c(OC)ccc2c1OCCC2=O | IC50 [3]: 16 nM; Change [4]: -61%; Change [5]: -66%; IC50 [6]: 160 nM
12 nM | CCCCCCCCCCOc1ccc(C(=O)Nc2c(OC)ccc3c2OCCC3=O)cc1 | –
7.5 nM | CCCCCCCCCCCCC(C)(C)C(=O)Nc1c(OC)ccc2c1OCCC2=O | –
